Measurements from different studies.
Each line is one published result; the experiments were not run side by side.
Target: Casein kinase II subunit alpha (CSNK2A1, Homo sapiens, UniProt P68400)

`C[C@@H](c1ccc(-n2cnc3c(N)ncnc32)cc1)N1CCc2nn(C)c(Cc3ccccc3)c2C1=O` has a remaining binding of 73% (binding; competition with immobilised ligand; 0.1 µM).
For `CCC(=O)N[C@H]1CC[C@@H](C(=O)N(C)c2ccc(-c3nc4ccccc4o3)cc2)C1`, the remaining binding was 74% (cell-free assay; competition with immobilised ligand; 1 µM).
`CC1CCCN1c1nccc(-c2cnn3ncccc23)n1` (stereo not drawn) gave a remaining binding of 90% (binding; 1 µM).
For `O=C1NC(c2ccccn2)Sc2ccccc21` (stereo not drawn), the remaining binding was 61% (cell-free assay; competition with immobilised ligand; 1 µM).
`CCN1CCN(Cc2ccc(C(=O)Nc3ccc(C)c(Oc4ccc5c(c4)CC(=O)N5)c3)cc2C(F)(F)F)CC1` has a remaining binding of 100% (binding; competition with immobilised ligand; 1 µM).
`C[C@@H]1CCN(c2nccc(-c3cnn4ncccc34)n2)C1` gave a remaining binding of 89% (binding; 1 µM).
`CC1=C(C#N)[C@@H](c2ccc3[nH]nc(C)c3c2)C(C#N)=C(c2ccc(Cl)cc2)N1` gave a remaining binding of 100% (cell-free assay; competition with immobilised ligand; 1 µM).
`C=CC(=O)N1CCC(C(=O)NCC(=O)N2CCN(c3nc(-c4cnc(N)nc4C(F)F)nc(N4CCOCC4)n3)CC2)CC1` gave a remaining binding of 75% (binding; competition with immobilised ligand; 1 µM).
For `Cc1cnc(Nc2ccc(C(=O)N3CCC(N4CCCC4)CC3)cc2)nc1-c1cc2ccccc2s1`, the remaining binding was 0.5% (binding; competition with immobilised ligand; 1 µM).
`N[C@@H]1CCN(c2nccc(-c3cnn4ncccc34)n2)C1` has a remaining binding of 52% (binding; 1 µM).
For `O=C(NCCCN1CCOCC1)c1ccc(Nc2ncc(Cl)c(-c3ccc(Cl)s3)n2)cc1`, the remaining binding was 4% (binding; competition with immobilised ligand; 1 µM).
`CN(C(=O)c1ccccc1)c1cc(N(C)c2ccc3c(c2)CCc2ccc(C(=O)NCCN4CCOCC4)cc2C3=O)ccc1F` has a remaining binding of 100% (cell-free assay; competition with immobilised ligand; 1 µM).
The remaining binding of `CN(C)c1nccc(-c2cnn3ncccc23)n1` is reported as 39% (binding; 1 µM).
For `CC(=O)c1c(NS(C)(=O)=O)c2cc(-c3ccc(Cl)cc3)c(-c3ccc(Cl)cc3Cl)nc2n(C)c1=O`, the remaining binding was 92% (cell-free assay; competition with immobilised ligand; 1 µM).
`CN(CCCC(F)(F)F)c1nccc(-c2cnn3ncccc23)n1` has a remaining binding of 66% (binding; 1 µM).
For `COc1cnc(Nc2cccc(S(N)(=O)=O)c2)nc1N1CCN(c2ccccc2)CC1`, the remaining binding was 71% (binding; competition with immobilised ligand; 1 µM).
With `Cn1nc(C(F)(F)F)cc1-c1cnc(N2CCc3cc(S(=O)(=O)Nc4c(F)cc(Cl)cc4F)cc(N4CCCC4=O)c32)nc1` the remaining binding was 65% (cell-free assay; competition with immobilised ligand; 1 µM).
The remaining binding of `CNC(=O)[C@@H]1CC[C@@H](n2c(-c3ccc4cnccc4c3)nc3ccc(C(=O)NCc4cccc(C(N)=O)c4)cc32)C1` is reported as 94% (binding; competition with immobilised ligand; 1 µM).
For `O=C(NCC1CCOCC1)c1n[nH]cc1NC(=O)c1c(F)cccc1F`, the remaining binding was 59% (binding; competition with immobilised ligand; 1 µM).
`O=C(NCCCN1CCOCC1)c1ccc(Nc2nccc(-c3cc4ccccc4s3)n2)cc1` gave a remaining binding of 37% (binding; competition with immobilised ligand; 1 µM).
The remaining binding of `F[C@@H]1CCN(c2nccc(-c3cnn4ncccc34)n2)C1` is reported as 58% (binding; 1 µM).
